Reference: ChEMBL document CHEMBL4840315, “Δ9-cis-Tetrahydrocannabinol: Natural Occurrence, Chirality, and Pharmacology” (J Nat Prod, 2021)
Active and inactive are the calls of the source.

Columns and labels:
Mus musculus [1] = test: In vivo agonist activity at CB1R in BALB/c mouse assessed as induction of hypothermia at 50 mg/kg, ip measured after 1 hr by rectal measurement method; type: functional, organism-based
Summary of the method: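 Male BALB/c mice (8–10 weeks) given compound in pure DMSO intraperitoneally, 5–8 mice per group. Rectal temperature taken by thermocouple probe before dosing and 1 h after. Change is expressed as basal minus post-injection temperature. Groups compared with vehicle by Kruskal–Wallis then Mann–Whitney.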

[2] = molecular target: T1, Lysophosphatidylserine lipase ABHD12 (Homo sapiens, UniProt Q8N2K0); test: Inhibition of human ABHD12 transfected in HEK293 cells using 2-OG as substrate preincubated for 30 mins followed by substrate addition measured after 5 mins by liquid scintillation spectroscopy; type: cell-based
T1 sequence (Q8N2K0 whole entry): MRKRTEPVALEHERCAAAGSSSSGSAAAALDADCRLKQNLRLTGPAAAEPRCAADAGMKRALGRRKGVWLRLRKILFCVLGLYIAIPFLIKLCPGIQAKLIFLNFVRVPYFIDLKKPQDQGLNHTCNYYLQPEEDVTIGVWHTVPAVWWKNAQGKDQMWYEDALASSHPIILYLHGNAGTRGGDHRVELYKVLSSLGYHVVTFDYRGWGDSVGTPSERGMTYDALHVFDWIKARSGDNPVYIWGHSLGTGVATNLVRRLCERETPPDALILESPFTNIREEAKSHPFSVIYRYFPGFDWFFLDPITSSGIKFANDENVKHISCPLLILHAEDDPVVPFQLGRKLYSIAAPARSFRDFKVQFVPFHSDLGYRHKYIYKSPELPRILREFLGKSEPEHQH
Summary of the method: (§1)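 Homogenate (40 μg) of HEK-293 cells stably expressing hABHD6 or hABHD12, in […], 0.1% BSA, pH 7.6. Compound preincubated 30 min at 37 °C, then 10 μM 2-OG for 5 min at 37 °C. Tritium counted in aqueous phase; non-transfected HEK293 hydrolysis subtracted. Positive controls: WWL70 10 μM (ABHD6), THL 20 μM (ABHD12). At least two experiments in triplicate, mean ± SD.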

[3] = molecular target: T2, Monoacylglycerol lipase ABHD6 (Homo sapiens, UniProt Q9BV23); test: Inhibition of human ABHD6 transfected in HEK293 cells using 2-OG as substrate preincubated for 30 mins followed by substrate addition measured after 5 mins by liquid scintillation spectroscopy; type: cell-based; summary of the method: as §1
T2 sequence (Q9BV23 whole entry): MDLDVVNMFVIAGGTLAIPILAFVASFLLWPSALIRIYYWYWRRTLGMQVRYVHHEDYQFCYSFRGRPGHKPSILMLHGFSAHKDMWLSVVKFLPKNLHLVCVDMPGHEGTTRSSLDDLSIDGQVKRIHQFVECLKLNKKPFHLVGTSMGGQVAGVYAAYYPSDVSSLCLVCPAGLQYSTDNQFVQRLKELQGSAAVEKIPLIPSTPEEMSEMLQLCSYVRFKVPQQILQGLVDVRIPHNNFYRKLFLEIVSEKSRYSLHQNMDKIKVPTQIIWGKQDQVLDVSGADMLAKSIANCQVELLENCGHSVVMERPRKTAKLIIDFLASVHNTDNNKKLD

Mus musculus [4] = test: In vivo agonist activity at CB1R in BALB/c mouse assessed as induction of analgesia at 50 mg/kg, ip measured after 1 hr by hot plate test; type: functional, organism-based
Summary of the method: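 Male BALB/c mice (8–10 weeks) given compound in pure DMSO intraperitoneally, 5–8 mice per group. Hot plate at 54–56 °C inside a Plexiglas cylinder, 1 h post-dose. Read-out is latency to first nociceptive response (paw lick or foot shake). Groups compared with vehicle by Kruskal–Wallis then Mann–Whitney.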

Mus musculus [5] = test: In vivo agonist activity at CB1R in BALB/c mouse assessed as catalepsy like behaviour at 50 mg/kg, ip measured after 1 hr by bar test; type: functional, organism-based
Summary of the method: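 Male BALB/c mice (8–10 weeks) given compound in pure DMSO intraperitoneally, 5–8 mice per group. Bar test at 1 h: forelimbs placed on a 4 cm high bar. End-point is both front limbs removed or held over 120 s. Three trials per mouse. Groups compared with vehicle by Kruskal–Wallis then Mann–Whitney.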

Mus musculus [6] = test: In vivo agonist activity at CB1R in BALB/c mouse assessed as induction of hypolocomotion at 50 mg/kg, ip measured after 1 hr by rotarod test; type: functional, organism-based
Summary of the method: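 Male BALB/c mice (8–10 weeks) given compound in pure DMSO intraperitoneally, 5–8 mice per group. Rotarod at 6 rpm, 1 h post-dose. Read-out is latency to fall, cutoff 120 s, over three trials. Groups compared with vehicle by Kruskal–Wallis then Mann–Whitney.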

Monoglyceride lipase = molecular target: T3, Monoglyceride lipase (Homo sapiens, UniProt Q99685); test: Inhibition of MAGL (unknown origin) in human U-937 cells using [ethanolamine-1-3H]AEA as substrate preincubated for 30 mins followed by substrate addition measured after 15 mins by liquid scintillation spectroscopy; type: cell-based
T3 sequence (Q99685 whole entry): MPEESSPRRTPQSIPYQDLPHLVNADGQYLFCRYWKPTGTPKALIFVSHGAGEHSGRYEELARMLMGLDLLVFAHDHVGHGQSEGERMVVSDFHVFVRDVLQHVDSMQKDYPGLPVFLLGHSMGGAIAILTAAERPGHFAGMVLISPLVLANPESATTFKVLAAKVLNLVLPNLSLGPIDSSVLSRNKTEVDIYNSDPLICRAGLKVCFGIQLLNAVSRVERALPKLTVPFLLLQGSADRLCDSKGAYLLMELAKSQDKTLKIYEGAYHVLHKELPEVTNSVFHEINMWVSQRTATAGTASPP

[7] = molecular target: T4, Fatty-acid amide hydrolase 1 (Homo sapiens, UniProt O00519); test: Inhibition of FAAH (unknown origin) in human U-937 cells using [ethanolamine-1-3H]AEA as substrate preincubated for 30 mins followed by substrate addition measured after 15 mins by liquid scintillation spectroscopy; type: cell-based
T4 sequence (O00519 whole entry): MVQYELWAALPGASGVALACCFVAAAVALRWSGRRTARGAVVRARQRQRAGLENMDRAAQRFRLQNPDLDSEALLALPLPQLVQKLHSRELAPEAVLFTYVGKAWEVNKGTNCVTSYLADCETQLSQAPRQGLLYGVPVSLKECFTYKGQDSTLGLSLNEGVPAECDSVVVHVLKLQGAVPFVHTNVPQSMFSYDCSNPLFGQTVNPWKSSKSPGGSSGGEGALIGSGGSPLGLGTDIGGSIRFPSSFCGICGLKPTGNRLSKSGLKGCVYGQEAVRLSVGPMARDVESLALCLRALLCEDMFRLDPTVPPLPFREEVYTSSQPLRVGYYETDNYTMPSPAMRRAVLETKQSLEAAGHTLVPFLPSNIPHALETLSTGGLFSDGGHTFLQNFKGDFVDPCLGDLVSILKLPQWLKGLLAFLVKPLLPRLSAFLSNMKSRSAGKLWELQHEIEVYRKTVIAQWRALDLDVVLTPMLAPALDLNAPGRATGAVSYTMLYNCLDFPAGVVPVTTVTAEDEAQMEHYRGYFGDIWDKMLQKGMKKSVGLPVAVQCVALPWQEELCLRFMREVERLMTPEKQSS
Summary of the method: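 U937 cell homogenate (100 μg) in 10 mM Tris-HCl, 1 mM EDTA, 0.1% fatty-acid-free BSA, pH 8. Compound preincubated 30 min at 37 °C, then 100 nM AEA with 1 nM [ethanolamine-1-3H]AEA tracer added for 15 min at 37 °C. Stopped with cold CHCl3/MeOH (1:1); tritium counted in aqueous phase.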

SMILES | Activity (Mus musculus [1]) | IC50 [2] | IC50 [3] | Activity (Mus musculus [4]) | Activity (Mus musculus [5]) | Activity (Mus musculus [6]) | IC50 (Monoglyceride lipase) | IC50 [7]
CCCCCc1cc(O)c2c(c1)OC(C)(C)[C@@H]1CCC(C)=C[C@@H]21 [DRONABINOL] | Active | 11.6 µM | 48.2 µM | Active | Active | Active | > 100 µM | 43.6 µM
CCCCCc1cc(O)c2c(c1)OC(C)(C)[C@@H]1CCC(C)=C[C@H]21 | – | 28.8 µM | 35.1 µM | – | – | – | > 100 µM | > 80 µM
CCCCCc1cc(O)c2c(c1)OC(C)(C)[C@H]1CCC(C)=C[C@@H]21 | Active | 14.1 µM | 39.8 µM | Active | Active | Active | > 100 µM | 36.3 µM
